The text below walks through data of ChEMBL document CHEMBL1156776, “Hybrid inhibitors of phosphatidylinositol 3-kinase (PI3K) and the mammalian target of rapamycin (mTOR): design, synthesis, and superior antitumor activity of novel wortmannin-rapamycin conjugates” (J Med Chem, 2010).

Data set [1] can be described thus: Solubility in water. The data set is classed as physicochemical. Particulars: buffer.
Data set [2] has as its system U-87MG ATCC. The experiment in a line: Antitumor activity against human U87MG cells xenografted in nude mouse assessed as inhibition of AKT S473 phosphorylation at 10 mg/kg, iv administered as single dose measured after 2 hrs. The data set is classed as functional, organism-based. Details: dose 10 mg/kg. In outline:
(§1)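 Nude mice bearing U87MG tumors got a single iv dose. Tumors were excised 2 h later and analysed by Western blot for phosphoproteins (AKT S473, T308) against vehicle-treated controls.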

The subject of data set [3] is U-87MG ATCC. Description: Antitumor activity against human U87MG cells xenografted in nude mouse assessed as inhibition of AKT T308 phosphorylation at 10 mg/kg, iv administered as single dose measured after 2 hrs. The format is functional, organism-based. Details: dose 10 mg/kg. In outline: as §1
The test system of data set [4] is U-87MG ATCC. Description: Antitumor activity against human U87MG cells xenografted in nude mouse assessed as inhibition of S6K phosphorylation at 10 mg/kg, iv administered as single dose measured after 2 hrs. The format is functional, organism-based. Details: dose 10 mg/kg. Background: In xenograft studies the graft and the host belong to different species.
Data set [5] relates to A498. Description: Antitumor activity against human A498 cells xenografted in nude mouse assessed as tumor growth inhibition at 25 mg/kg, iv once weekly.
Data set [6] is described as follows: Solubility at pH 7.4. The format is physicochemical. Particulars: buffer.
Data set [7] has as its system HT-29. The experiment in a line: Antitumor activity against human HT-29 cells xenografted in nude mouse assessed as tumor growth inhibition at 5 mg/kg, iv once weekly. Details: dose 5 mg/kg. The data set is classed as functional, organism-based. The procedure, abridged: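 HT29 cells from ATCC, cultured by standard methods, grown as tumors in nude mice and randomized into groups (n = 10). Agent formulated in 5% dextrose in water and given iv once weekly. Vehicle-dosed controls. Tumor growth was monitored and analyzed as previously described.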

Data set [8] relates to Plasma. The experiment in a line: Stability in rat plasma after 5 hrs. The format is ADME, cell-free.
Data set [9] deals with Serine/threonine-protein kinase mTOR (Homo sapiens) (UniProt P42345). The experiment in a line: Inhibition of mTOR.
Data set [10] in a line: Inhibition of PI3K.
The subject of data set [11] is Plasma. Description: Stability in human plasma after 5 hrs. The format is ADME, cell-free.
The subject of data set [12] is Plasma. Description: Stability in mouse plasma after 5 hrs. The format is ADME, cell-free.
Data set [13] can be described thus: Stability in mouse plasma assessed as compound remaining after 120 mins relative to basal level. The data set is classed as ADME, cell-free. Particulars: read-out: Stability. The procedure, abridged: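 Compound was incubated in heparinized plasma at 37 °C for 2 h. Samples taken at various time points were quenched with acetonitrile, dried under nitrogen and reconstituted in methanol/water 20:80. Intact compound was quantified by LC/MS.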

Data set [14] concerns U-87MG ATCC. Description: Antitumor activity against human U87MG cells xenografted in nude mouse assessed as tumor growth inhibition at 3 mg/kg, iv once weekly. The format is functional, organism-based. Details: dose 3 mg/kg. In outline: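 U87MG glioma xenografts in nude mice were staged and randomized (n = 10). Dosing was iv once weekly in D5W (days 0, 6 or days 0, 6, 13), with vehicle controls. Tumor volume was measured twice weekly.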

In data set [15] the test system is Plasma. The experiment in a line: Stability in mouse plasma in presence of esterase inhibitor sodium fluoride. The data set is classed as ADME, cell-free. In outline:
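Compound was incubated in nude mouse plasma or whole blood at 37 °C for 2 h, with heparin or sodium fluoride/EDTA as anticoagulant. Time-point samples were quenched with acetonitrile, dried, reconstituted and analysed by LC/MS for parent and hydrolysis products.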

The source made the active and inactive calls. The rule behind the calls is not given here. Bounds are passed on as bounds.

By solubility is commonly meant how much of the substance goes into solution per volume. Lower therefore signals little dissolved substance. For `CO[C@H]1C[C@@H]2CC[C@@H](C)[C@@](O)(O2)C(=O)C(=O)N2CCCC[C@H]2C(=O)O[C@H]([C@H](C)C[C@@H]2CC[C@@H](O)[C@H](OC)C2)CC(=O)[C@H](C)/C=C(\C)[C@@H](O)[C@@H](OC)C(=O)[C@H](C)C[C@H](C)/C=C/C=C/C=C/1C` [SIROLIMUS], the solubility entry in data set [1] is listed as “Insoluble”. In addition, the outcome in data set [2] and in data set [3] was inactive. Besides, the outcome in data set [4] and in data set [5] was Active.
As for `COC[C@H]1OC(=O)/C(=C\N(C)CCCN(C)C)C2=C(O)C(=O)C3=C([C@H](OC(C)=O)C[C@]4(C)[C@@H](O)CC[C@@H]34)[C@]21C`, the solubility in data set [6] is > 10000 µg/mL. Also, in [7], the outcome was inactive.
As for `C=CCN(/C=C1\C(=O)O[C@H](COC)[C@@]2(C)C1=C(O)C(=O)C1=C2[C@H](OC(C)=O)C[C@]2(C)[C@@H](OC(=O)CCCCCCC(=O)O[C@H]3CC[C@H](C[C@@H](C)[C@@H]4CC(=O)[C@H](C)/C=C(\C)[C@@H](O)[C@@H](OC)C(=O)[C@H](C)C[C@H](C)/C=C/C=C/C=C(\C)[C@@H](OC)C[C@@H]5CC[C@@H](C)[C@@](O)(O5)C(=O)C(=O)N5CCCC[C@H]5C(=O)O4)CC3)CC[C@@H]12)CC=C`, the Stability entry in [8], in [11] and in data set [12] was “Stable” in each case. Also, the inhibition result in data set [9] and in [10] was “inactive” throughout.
As to `C=CCN(/C=C1\C(=O)O[C@H](COC)[C@@]2(C)C1=C(O)C(=O)C1=C2[C@H](OC(C)=O)C[C@]2(C)[C@@H](O)CC[C@@H]12)CC=C`, the solubility in data set [6] was > 100 µg/mL.
Consider `COC[C@H]1OC(=O)/C(=C\N(C)CCCN(C)C)C2=C(O)C(=O)C3=C([C@H](OC(C)=O)C[C@]4(C)[C@@H](OC(=O)CCCCC(=O)O[C@@H]5CC[C@@H](C[C@@H](C)[C@@H]6CC(=O)[C@H](C)/C=C(\C)[C@@H](O)[C@@H](OC)C(=O)[C@H](C)C[C@H](C)/C=C/C=C/C=C(\C)[C@@H](OC)C[C@@H]7CC[C@@H](C)[C@@](O)(O7)C(=O)C(=O)N7CCCC[C@H]7C(=O)O6)C[C@H]5OC)CC[C@@H]34)[C@]21C`, for which the remaining at 2 h in [13] worked out at 4%. The inhibition result in data set [9] and in data set [10] was “inactive” throughout. In data set [14], the result was Active. Moreover, in data set [15], the Stability entry is reported as “Stable”.
With `COC[C@H]1OC(=O)/C(=C\N(C)CCCN(C)C)C2=C(O)C(=O)C3=C([C@H](OC(C)=O)C[C@]4(C)[C@@H](OC(=O)CCCCCCC(=O)O[C@H]5CC[C@H](C[C@@H](C)[C@@H]6CC(=O)[C@H](C)/C=C(\C)[C@@H](O)[C@@H](OC)C(=O)[C@H](C)C[C@H](C)/C=C/C=C/C=C(\C)[C@@H](OC)C[C@@H]7CC[C@@H](C)[C@@](O)(O7)C(=O)C(=O)N7CCCC[C@H]7C(=O)O6)CC5)CC[C@@H]34)[C@]21C`, the inhibition entry in [9] and in data set [10] was “inactive” each time.
On to `C=CCN(/C=C1\C(=O)O[C@H](COC)[C@@]2(C)C1=C(O)C(=O)C1=C2[C@H](OC(C)=O)C[C@]2(C)[C@@H](OC(=O)CCCCCCC(=O)O[C@@H]3CC[C@@H](C[C@@H](C)[C@@H]4CC(=O)[C@H](C)/C=C(\C)[C@@H](O)[C@@H](OC)C(=O)[C@H](C)C[C@H](C)/C=C/C=C/C=C(\C)[C@@H](OC)C[C@@H]5CC[C@@H](C)[C@@](O)(O5)C(=O)C(=O)N5CCCC[C@H]5C(=O)O4)C[C@H]3OC)CC[C@@H]12)CC=C`, for which the Stability result in data set [8], in [11] and in data set [12] was “Stable” in each case. The inhibition result in data set [9] and in data set [10] was “inactive” in each case.
Take `COC[C@H]1OC(=O)/C(=C\N(C)CCCN(C)C)C2=C(O)C(=O)C3=C([C@H](OC(C)=O)C[C@]4(C)[C@@H](OC(=O)CCC(=O)O[C@@H]5CC[C@@H](C[C@@H](C)[C@@H]6CC(=O)[C@H](C)/C=C(\C)[C@@H](O)[C@@H](OC)C(=O)[C@H](C)C[C@H](C)/C=C/C=C/C=C(\C)[C@@H](OC)C[C@@H]7CC[C@@H](C)[C@@](O)(O7)C(=O)C(=O)N7CCCC[C@H]7C(=O)O6)C[C@H]5OC)CC[C@@H]34)[C@]21C`: the remaining at 2 h in data set [13] worked out at 15%. In addition, the inhibition entry in [9] and in data set [10] was “inactive” in each case. Besides, the result in [14] was Active. Moreover, the Stability result in [15] is “Stable”.
